The record followed here is ChEMBL document CHEMBL4033780, “Lipidated Brartemicin Analogues Are Potent Th1-Stimulating Vaccine Adjuvants” (J Med Chem, 2018).

Active and inactive are the calls of the source. The calls are words filed in the database; no cut-off is given here.

The target in series [1] is T1, C-type lectin domain family 4 member E (Mus musculus) (UniProt Q9R0Q8).
T1 sequence (whole entry): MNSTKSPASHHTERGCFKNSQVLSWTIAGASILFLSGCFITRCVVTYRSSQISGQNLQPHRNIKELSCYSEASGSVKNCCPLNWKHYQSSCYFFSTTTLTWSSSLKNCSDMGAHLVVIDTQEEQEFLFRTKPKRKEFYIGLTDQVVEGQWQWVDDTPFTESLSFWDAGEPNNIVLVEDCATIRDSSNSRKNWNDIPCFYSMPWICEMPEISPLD
Kind of series: Agonist activity at mincle in wild type C57BL/6 mouse GM-CSF derived BMDM assessed as increase in IL-6 release at 0.1 to 1 nmol after 24 hrs by sandwich ELISA. The gist of the method:
(§1)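 Wild-type or Mincle−/− C57BL/6 bone marrow was cultured 8 days with GM-CSF 50 ng/mL in complete RPMI. Macrophages were detached with Acutase and seeded on ligand-coated plates (0.1 or 1 nmol/well); LPS 100 ng/mL was used as comparator. Supernatant was taken at 24 h and TNF, IL-6, IL-1β and MIP-2 measured by sandwich ELISA. Representative of three experiments in triplicate (±SD).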

For series [2], the target named is T1, C-type lectin domain family 4 member E (Mus musculus). Kind of series: Agonist activity at mincle in wild type C57BL/6 mouse GM-CSF derived BMDM assessed as increase in IL-1beta release at 0.1 to 1 nmol after 24 hrs by sandwich ELISA. The gist of the method:
as §1

The target is the same in series [3]. Kind of series: Agonist activity at mincle in wild type C57BL/6 mouse GM-CSF derived BMDM assessed as increase in MIP2 release at 0.1 to 1 nmol after 24 hrs by sandwich ELISA. A digest of the protocol:
as §1

Series [4] shares this target. Kind of series: Agonist activity at mincle in wild type C57BL/6 mouse GM-CSF derived BMDM assessed as increase in TNF release at 0.1 to 1 nmol after 24 hrs by sandwich ELISA. The gist of the method: as §1
Series [5] has the same target. Kind of series: Binding affinity to recombinant mouse mincle extracellular domain fused with human IgG Fc expressed in HEK293T cells at 0.1 nmol by ELISA. Type of series: cell-based. Particulars: HEK-293T.
For series [6], the target named is T2, C-type lectin domain family 4 member E (Homo sapiens) (UniProt Q9ULY5).
T2 sequence (whole entry): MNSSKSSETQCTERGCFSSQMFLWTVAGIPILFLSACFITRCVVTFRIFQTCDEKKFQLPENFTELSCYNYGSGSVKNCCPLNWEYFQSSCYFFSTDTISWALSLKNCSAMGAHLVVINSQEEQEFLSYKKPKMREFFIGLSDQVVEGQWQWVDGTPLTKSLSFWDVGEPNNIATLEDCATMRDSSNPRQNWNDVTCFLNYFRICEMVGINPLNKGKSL
Kind of series: Binding affinity to recombinant human mincle extracellular domain fused with human IgG Fc expressed in HEK293T cells at 0.1 nmol by ELISA. Type of series: cell-based. Particulars: HEK-293T.

The subject of series [7] is BMDM. Kind of series: Immunostimulatory activity in mincle-/- C57BL/6 mouse GM-CSF derived BMDM assessed as increase in TNF release at […] after 24 hrs by sandwich ELISA method. Type of series: functional, cell-based. A digest of the protocol: as §1
Series [8] concerns BMDM. Kind of series: Immunostimulatory activity in mincle-/- C57BL/6 mouse GM-CSF derived BMDM assessed as increase in MIP2 release at […] after 24 hrs by sandwich ELISA method. Type of series: functional, cell-based. The gist of the method:
as §1

The subject of series [9] is BMDM. Kind of series: Immunostimulatory activity in mincle-/- C57BL/6 mouse GM-CSF derived BMDM assessed as increase in IL-6 release at […] after 24 hrs by sandwich ELISA method. Type of series: functional, cell-based. The gist of the method: as §1
Series [10] deals with BMDM. Kind of series: Immunostimulatory activity in mincle-/- C57BL/6 mouse GM-CSF derived BMDM assessed as increase in IL-1beta release at […] after 24 hrs by sandwich ELISA method. The series is classed as functional, cell-based. The gist of the method: as §1
The nature of series [11]: Toxicity in Atlantic horseshoe crab blood limulus amebocyte lysate by chromogenic endotoxin test. As to conditions: limulus polyphemus. A digest of the protocol: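 Endotoxin was measured by chromogenic Limulus amebocyte lysate assay at a sensitivity of ≤0.1 EU/mL.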
The target of series [12] is T1, C-type lectin domain family 4 member E (Mus musculus). Kind of series: Agonist activity at mouse mincle coupled with FcRgamma expressed in 2B4-NFAT-GFP reporter cells up to 1 nmol after 18 hrs by flow cytometric analysis. The series is classed as cell-based. A digest of the protocol:
(§2)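 2B4 NFAT-GFP reporter cells expressing mouse or human Mincle plus FcRγ were placed on plates coated with ligand at 0.01, 0.1 or 1 nmol/well; cells expressing FcRγ only served as negative control. Ligand was coated from isopropanol, 0.05 mM, and solvent evaporated. After 18 h, cells were harvested, stained with propidium iodide and GFP read by flow cytometry. Mean of three experiments in duplicate (±SEM).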

Series [13] concerns the target T2, C-type lectin domain family 4 member E (Homo sapiens). Kind of series: Agonist activity at human mincle coupled with FcRgamma expressed in 2B4-NFAT-GFP reporter cells after 18 hrs by flow cytometric analysis. The series is classed as cell-based. A digest of the protocol: as §2
Series [14] has as its target T1, C-type lectin domain family 4 member E (Mus musculus). Kind of series: Agonist activity at mouse mincle coupled with FcRgamma expressed in 2B4-NFAT-GFP reporter cells after 18 hrs by flow cytometric analysis. Type of series: cell-based. A digest of the protocol:
as §2

Series [15] deals with T2, C-type lectin domain family 4 member E (Homo sapiens). Kind of series: Agonist activity at human mincle coupled with FcRgamma expressed in 2B4-NFAT-GFP reporter cells at higher concentration after 18 hrs by flow cytometric analysis. The series is classed as cell-based. A digest of the protocol:
as §2

Regarding `Cc1cc(O)cc(O)c1C(=O)OC[C@H]1O[C@H](O[C@H]2O[C@H](COC(=O)c3c(C)cc(O)cc3O)[C@@H](O)[C@H](O)[C@H]2O)[C@H](O)[C@@H](O)[C@@H]1O` [BRARTEMICIN], the outcome in series [1], in series [2], in [3], in series [4], in series [5] and in series [6] was inactive. The outcome (in the series with BMDM [7]; in the series on BMDM [8]; in the series on BMDM [9]; with BMDM [10]; in series [12]) was inactive. Besides, the Activity entry in [11] was “<= 0.1 EU/ml”.

Take `O=C(OC[C@H]1O[C@H](O[C@H]2O[C@H](COC(=O)c3ccc(O)cc3O)[C@@H](O)[C@H](O)[C@H]2O)[C@H](O)[C@@H](O)[C@@H]1O)c1ccc(O)cc1O`: the result in series [1], in [2], in series [3], in series [4], in series [5] and in series [6] was inactive. For the same molecule, the result (with BMDM [7]; in the series with BMDM [8]; with BMDM [9]; in the series on BMDM [10]; in series [12]) was inactive. For the same molecule, the Activity entry in series [11] is “<= 0.1 EU/ml”.

Consider `CCCCCCCCCCCCCCCCCCOc1ccc(C(=O)OC[C@H]2O[C@H](O[C@H]3O[C@H](COC(=O)c4ccc(OCCCCCCCCCCCCCCCCCC)cc4)[C@@H](OCc4ccccc4)[C@H](OCc4ccccc4)[C@H]3OCc3ccccc3)[C@H](OCc3ccccc3)[C@@H](OCc3ccccc3)[C@@H]2OCc2ccccc2)cc1`, for which the Activity entry in series [11] is recorded as “<= 0.1 EU/ml”.

Consider `Cc1cc(OCc2ccccc2)cc(OCc2ccccc2)c1C(=O)OC[C@H]1O[C@H](O[C@H]2O[C@H](COC(=O)c3c(C)cc(OCc4ccccc4)cc3OCc3ccccc3)[C@@H](OCc3ccccc3)[C@H](OCc3ccccc3)[C@H]2OCc2ccccc2)[C@H](OCc2ccccc2)[C@@H](OCc2ccccc2)[C@@H]1OCc1ccccc1`, for which the Activity entry in [11] is “<= 0.1 EU/ml”.

In the case of `CCCCCCCOc1ccc(C(=O)OC[C@H]2O[C@H](O[C@H]3O[C@H](COC(=O)c4ccc(OCCCCCCC)cc4)[C@@H](OCc4ccccc4)[C@H](OCc4ccccc4)[C@H]3OCc3ccccc3)[C@H](OCc3ccccc3)[C@@H](OCc3ccccc3)[C@@H]2OCc2ccccc2)cc1`, in [11], the Activity entry is reported as “<= 0.1 EU/ml”.

Regarding `CCCCCCCCCCCCCCCCCCOc1cc(C)c(C(=O)OC[C@H]2O[C@H](O[C@H]3O[C@H](COC(=O)c4c(C)cc(OCCCCCCCCCCCCCCCCCC)cc4O)[C@@H](O)[C@H](O)[C@H]3O)[C@H](O)[C@@H](O)[C@@H]2O)c(O)c1`, the outcome in [1], in [2], in series [3], in series [4], in series [5] and in [6] was Active. For the same molecule, the Activity entry in series [13] was “Dose-dependent effect”; in [14], “Dose-dependent effect”; in series [11], “<= 0.1 EU/ml”. In addition, the result in the series on BMDM [7], with BMDM [8], with BMDM [9] and in the series on BMDM [10] was inactive.

As to `CCCCCCCOc1ccc(C(=O)OC[C@H]2O[C@H](O[C@H]3O[C@H](COC(=O)c4ccc(OCCCCCCC)cc4OCc4ccccc4)[C@@H](OCc4ccccc4)[C@H](OCc4ccccc4)[C@H]3OCc3ccccc3)[C@H](OCc3ccccc3)[C@@H](OCc3ccccc3)[C@@H]2OCc2ccccc2)c(OCc2ccccc2)c1`, in series [11], the Activity entry is reported as “<= 0.1 EU/ml”.

Turning to `CCCCCCCCCCCCCCCCCCOc1cc(C)c(C(=O)OC[C@H]2O[C@H](O[C@H]3O[C@H](COC(=O)c4c(C)cc(OCCCCCCCCCCCCCCCCCC)cc4OCc4ccccc4)[C@@H](OCc4ccccc4)[C@H](OCc4ccccc4)[C@H]3OCc3ccccc3)[C@H](OCc3ccccc3)[C@@H](OCc3ccccc3)[C@@H]2OCc2ccccc2)c(OCc2ccccc2)c1`, the Activity result in series [11] is “<= 0.1 EU/ml”.

For `COc1ccc(C(=O)OC[C@H]2O[C@H](O[C@H]3O[C@H](COC(=O)c4ccc(OC)cc4O)[C@@H](O)[C@H](O)[C@H]3O)[C@H](O)[C@@H](O)[C@@H]2O)c(O)c1`, the outcome in series [1], in series [2], in series [3], in series [4], in series [5] and in series [6] was inactive. Also, the result with BMDM [7], in the series with BMDM [8], in the series on BMDM [9] and in the series on BMDM [10] was inactive. For the same molecule, the result in series [15] was Active. In addition, in series [11], the Activity result is listed as “<= 0.1 EU/ml”.

`CCCCCCCCCCCCCCCCCCOc1ccc(C(=O)OC[C@H]2O[C@H](O[C@H]3O[C@H](COC(=O)c4ccc(OCCCCCCCCCCCCCCCCCC)cc4)[C@@H](O)[C@H](O)[C@H]3O)[C@H](O)[C@@H](O)[C@@H]2O)cc1`: the result in series [1], in [2], in series [3], in series [4], in series [5] and in series [6] was Active. Moreover, the figures for the Activity entry in [13], in series [14] and in series [11] were “Dose-dependent effect”, “Dose-dependent effect” and “<= 0.1 EU/ml”, respectively. Besides, the result in the series with BMDM [7], in the series with BMDM [8], in the series with BMDM [9] and with BMDM [10] was inactive.

`CCCCOc1ccc(C(=O)OC[C@H]2O[C@H](O[C@H]3O[C@H](COC(=O)c4ccc(OCCCC)cc4OCc4ccccc4)[C@@H](OCc4ccccc4)[C@H](OCc4ccccc4)[C@H]3OCc3ccccc3)[C@H](OCc3ccccc3)[C@@H](OCc3ccccc3)[C@@H]2OCc2ccccc2)c(OCc2ccccc2)c1`: in series [11], the Activity result is reported as “<= 0.1 EU/ml”.

In the case of `O=C(OC[C@H]1O[C@H](O[C@H]2O[C@H](COC(=O)c3ccc(OCc4ccccc4)cc3OCc3ccccc3)[C@@H](OCc3ccccc3)[C@H](OCc3ccccc3)[C@H]2OCc2ccccc2)[C@H](OCc2ccccc2)[C@@H](OCc2ccccc2)[C@@H]1OCc1ccccc1)c1ccc(OCc2ccccc2)cc1OCc1ccccc1`, in series [11], the Activity result is listed as “<= 0.1 EU/ml”.

As for `COc1ccc(C(=O)OC[C@H]2O[C@H](O[C@H]3O[C@H](COC(=O)c4ccc(OC)cc4OCc4ccccc4)[C@@H](OCc4ccccc4)[C@H](OCc4ccccc4)[C@H]3OCc3ccccc3)[C@H](OCc3ccccc3)[C@@H](OCc3ccccc3)[C@@H]2OCc2ccccc2)c(OCc2ccccc2)c1`, in series [11], the Activity result was “<= 0.1 EU/ml”.

As to `CCCCCCCCCCCCCCCCCCOc1ccc(C(=O)OC[C@H]2O[C@H](O[C@H]3O[C@H](COC(=O)c4ccc(OCCCCCCCCCCCCCCCCCC)cc4OCc4ccccc4)[C@@H](OCc4ccccc4)[C@H](OCc4ccccc4)[C@H]3OCc3ccccc3)[C@H](OCc3ccccc3)[C@@H](OCc3ccccc3)[C@@H]2OCc2ccccc2)c(OCc2ccccc2)c1`, the Activity entry in [11] was “<= 0.1 EU/ml”.
